Test results reported in ChEMBL document CHEMBL1145775, “Development of potential antitumor agents. Synthesis and biological evaluation of a new set of sulfonamide derivatives as histone deacetylase inhibitors” (J Med Chem, 2003).
Values belong to the molecule of their own block, whether it stands above or below them.

Tests used:
[1] = The relative effective concentration to induce same level of histone H4 acetylation of human T24 cells by MS-275 at 1 uM; format: functional, T-24
Histone deacetylase 1 = Histone deacetylase 1 (Homo sapiens, UniProt Q13547); assay: Inhibitory activity on partially purified recombinant human Histone deacetylase 1 (HDAC-1)
HMEC = assay: Inhibitory concentration against normal epithelial HMEC cell line; format: functional, cell-based; settings: Homo sapiens
How it was run: (§1)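 MTT assay: cells exposed to a range of compound concentrations for 72 h at 37 °C, 5% CO2. MTT added at 0.5 mg/mL final for 4 h, then solubilized with DMF/SDS buffer (pH 4.7) overnight; absorbance at 570 with 630 reference. OD converted to cell numbers via a standard growth curve.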

NCI-H446 = assay: Inhibitory concentration against lung H446 cell line; format: functional, cell-based; settings: Homo sapiens; how it was run: as §1
MCF7 = assay: Inhibitory concentration against breast MCF-7 cell line; format: functional, cell-based; settings: Homo sapiens; how it was run: as §1
MDA-MB-231 = assay: Inhibitory concentration against breast MDA-MB-231 cell line; format: functional, cell-based; settings: Homo sapiens; how it was run: as §1
SW48 = assay: Inhibitory concentration against colon SW48 cell line; format: functional, cell-based; settings: Homo sapiens; how it was run: as §1
HCT-116 [2] = assay: Inhibitory concentration against colon HCT116 cell line; format: functional, cell-based; settings: Homo sapiens; how it was run: as §1
T-24 = assay: Inhibitory concentration against bladder T24 cell line; format: functional, cell-based; settings: Homo sapiens; how it was run: as §1
A549 = assay: Inhibitory concentration against lung A549 cell line; format: functional, cell-based; settings: Homo sapiens; how it was run: as §1
DU-145 = assay: Inhibitory concentration against prostate DU145 cell line; format: functional, cell-based; settings: Homo sapiens; how it was run: as §1
[3] = test system: Fibroblast MRHF cell line; assay: Inhibitory concentration against normal fibroblast MRHF cell line; format: functional, cell-based; settings: Homo sapiens; how it was run: as §1
HCT-116 [4] = assay: In vivo percent inhibitory activity of intraperitoneally administered compound (40 mg/kg/day) against mice […] with HCT116 tumor; format: functional, Homo sapiens
How it was run: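 CD1 nude mice (18–22 g) implanted with 30 mg fragments of serially passaged A549 or HCT116 tumor; randomized at ~100 mm3 mean tumor volume, six per group. Daily intraperitoneal dosing (7 days/week) for 21 days, compound dissolved in DMSO; vehicle-only controls. Body weight and tumor volume monitored three times weekly; percent tumor growth inhibition versus vehicle.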

Sequence of Histone deacetylase 1 (Q13547 whole entry): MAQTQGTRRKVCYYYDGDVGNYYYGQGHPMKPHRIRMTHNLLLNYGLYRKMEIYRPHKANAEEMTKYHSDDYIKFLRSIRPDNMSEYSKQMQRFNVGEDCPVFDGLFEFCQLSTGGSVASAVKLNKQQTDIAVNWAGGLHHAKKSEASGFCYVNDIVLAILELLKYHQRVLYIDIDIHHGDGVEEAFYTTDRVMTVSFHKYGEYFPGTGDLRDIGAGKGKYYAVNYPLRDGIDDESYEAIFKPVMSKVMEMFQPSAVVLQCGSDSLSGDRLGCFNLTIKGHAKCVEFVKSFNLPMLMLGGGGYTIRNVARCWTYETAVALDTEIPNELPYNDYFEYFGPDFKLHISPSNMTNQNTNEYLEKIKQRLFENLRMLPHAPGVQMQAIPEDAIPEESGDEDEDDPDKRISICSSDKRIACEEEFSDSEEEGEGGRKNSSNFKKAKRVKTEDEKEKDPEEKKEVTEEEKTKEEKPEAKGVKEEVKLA

Compound: COc1ccc(S(=O)(=O)Nc2ccc(/C=C/C(=O)NO)cc2)cc1
EC [1]: 5 µM

Compound: Nc1ccccc1NC(=O)/C=C/c1ccc(NS(=O)(=O)c2ccc(-c3ccccc3)cc2)cc1
IC50 (HMEC): > 36 µM
EC [1]: 15 µM
IC50 (NCI-H446): 8 µM
IC50 (MCF7): 29 µM
IC50 (MDA-MB-231): 18 µM
IC50 (SW48): 30 µM
IC50 (HCT-116 [2]): 15 µM
IC50 (T-24): > 36 µM
IC50 (A549): 18 µM
IC50 (DU-145): 15 µM
IC50 [3]: > 25 µM

Compound: O=C(/C=C/c1ccc(NS(=O)(=O)c2cccc3cccnc23)cc1)NO
EC [1]: 25 µM

Compound: COc1ccc(S(=O)(=O)Nc2ccc(/C=C/C(=O)NO)cc2)cc1OC
IC50 (HMEC): 20 µM
EC [1]: 1 µM
IC50 (NCI-H446): 0.4 µM
IC50 (MCF7): 1.5 µM
IC50 (MDA-MB-231): 0.7 µM
IC50 (SW48): 0.8 µM
IC50 (HCT-116 [2]): 0.2 µM
IC50 (T-24): 2 µM
IC50 (A549): 2 µM
IC50 (DU-145): 0.75 µM
IC50 [3]: 5 µM

Compound: O=C(/C=C/c1ccc(S(=O)(=O)Nc2ccc(-c3ccccc3)cc2)cc1)NO
EC [1]: 1 µM

Compound: Cc1ccc(NS(=O)(=O)c2ccc(/C=C/C(=O)NO)cc2)cc1
EC [1]: 1 µM
IC50 (Histone deacetylase 1): 0.2 µM

Compound: O=C(/C=C/C#Cc1cccc(NS(=O)(=O)c2ccccc2)c1)NO [OXAMFLATIN]
IC50 (Histone deacetylase 1): 0.1 µM

Compound: O=C(O)/C=C/c1ccc(NS(=O)(=O)c2ccc(-c3ccccc3)cc2)cc1
IC50 (Histone deacetylase 1): > 25 µM

Compound: COc1ccc(NC(=O)Nc2ccc(/C=C/C(=O)NO)cc2)cc1OC
EC [1]: >25 µM
IC50 (Histone deacetylase 1): 1 µM

Compound: O=C(/C=C/c1ccc(NS(=O)(=O)c2ccc(-c3ccccc3)cc2)cc1)NO
EC [1]: 1 µM

Compound: O=C(/C=C/c1ccc(NS(=O)(=O)c2cccc3oc4ccccc4c23)cc1)NO
EC [1]: 1 µM
IC50 (Histone deacetylase 1): 0.04 µM

Compound: O=C(/C=C/c1ccc(NS(=O)(=O)c2cccc3ccccc23)cc1)NO
EC [1]: 5 µM

Compound: Cc1ccc(S(=O)(=O)Nc2ccc(/C=C/C(=O)Nc3ccccc3N)cc2)cc1
IC50 (HMEC): > 37 µM
IC50 (NCI-H446): 1 µM
IC50 (MCF7): 6 µM
IC50 (MDA-MB-231): 2 µM
IC50 (SW48): 10 µM
IC50 (HCT-116 [2]): 4 µM
IC50 (T-24): 8 µM
IC50 (A549): 8 µM
Inhibition (HCT-116 [4]): 55%
IC50 (DU-145): 2 µM
IC50 [3]: > 37 µM

Compound: Nc1ccccc1NC(=O)/C=C/c1ccc(S(=O)(=O)Nc2ccc(-c3ccccc3)cc2)cc1
EC [1]: 5 µM
IC50 (Histone deacetylase 1): 1 µM

Compound: Cc1ccc(S(=O)(=O)Nc2ccc(/C=C/C(=O)NO)cc2)cc1
EC [1]: 10 µM

Compound: Nc1ccccc1NC(=O)/C=C/C#Cc1ccc(NS(=O)(=O)c2ccccc2)cc1
IC50 (Histone deacetylase 1): 5 µM

Compound: COc1ccc(S(=O)(=O)Nc2ccc(/C=C/C(=O)Nc3ccccc3N)cc2)cc1
IC50 (HMEC): 38 µM
EC [1]: 1 µM
IC50 (NCI-H446): 2 µM
IC50 (MCF7): 8 µM
IC50 (MDA-MB-231): 6 µM
IC50 (SW48): 4 µM
IC50 (HCT-116 [2]): 2.5 µM
IC50 (T-24): 8 µM
IC50 (A549): 10 µM
IC50 (Histone deacetylase 1): 1 µM
IC50 (DU-145): 5 µM

Now from value to molecule, other results behind:

IC50 (Histone deacetylase 1): 0.2 µM
Compound: CN(C)c1cccc2c(S(=O)(=O)Nc3ccc(/C=C/C(=O)NO)cc3)cccc12
EC [1]: 5 µM

IC50 (Histone deacetylase 1): 0.05 µM
Compound: COc1ccc(NS(=O)(=O)c2ccc(/C=C/C(=O)NO)cc2)cc1OC

IC50 (NCI-H446): 1 µM
IC50 (MCF7): 5 µM
IC50 (MDA-MB-231): 3 µM
IC50 (SW48): 5 µM
IC50 (HCT-116 [2]): 0.6 µM
IC50 (T-24): 2.5 µM
IC50 (A549): 8 µM
IC50 (DU-145): 1 µM
Compound: Nc1ccccc1NC(=O)c1ccc(CNC(=O)OCc2cccnc2)cc1 [ENTINOSTAT]
IC50 (HMEC): > 37 µM
IC50 [3]: > 37 µM

IC50 (Histone deacetylase 1): 3 µM
Compound: COc1ccc(NS(=O)(=O)c2ccc(/C=C/C(=O)Nc3ccccc3N)cc2)cc1OC

IC50 (NCI-H446): 2 µM
IC50 (MCF7): 11.5 µM
IC50 (MDA-MB-231): 9 µM
IC50 (SW48): 6.5 µM
IC50 (HCT-116 [2]): 3.5 µM
IC50 (T-24): 6.5 µM
IC50 (A549): 9.5 µM
IC50 (Histone deacetylase 1): 2 µM
IC50 (DU-145): 7 µM
Compound: Cc1ccc(NS(=O)(=O)c2ccc(/C=C/C(=O)Nc3ccccc3N)cc2)cc1
IC50 (HMEC): > 41 µM
Inhibition (HCT-116 [4]): 37%
IC50 [3]: 34 µM

IC50 (Histone deacetylase 1): 0.4 µM
Compound: Nc1ccccc1NC(=O)/C=C/c1ccc(NS(=O)(=O)c2cccc3oc4ccccc4c23)cc1
EC [1]: 10 µM

IC50 (Histone deacetylase 1): 3 µM
Compound: Nc1ccccc1NC(=O)/C=C/c1ccc(NS(=O)(=O)c2cccc3ccccc23)cc1
EC [1]: 10 µM

IC50 (NCI-H446): 1.5 µM
IC50 (MCF7): 10 µM
IC50 (MDA-MB-231): 3.5 µM
IC50 (SW48): 5 µM
IC50 (HCT-116 [2]): 0.9 µM
IC50 (T-24): 4 µM
IC50 (A549): 4.5 µM
IC50 (DU-145): 3.5 µM
Compound: CC(/C=C/C(=O)NO)=C\[C@@H](C)C(=O)c1ccc(N(C)C)cc1 [TRICHOSTATIN]
IC50 (HMEC): 32 µM
IC50 [3]: 36 µM
